From ChEMBL document CHEMBL4513216, “Probing the Open Global Health Chemical Diversity Library for Multistage-Active Starting Points for Next-Generation Antimalarials” (ACS Infect Dis, 2020)

Assay: Toxicity liver stage against HepG2, at 10uM
Format: cell-based
Parameters: test concentration 10 uM, cell line HepG2-A16-CD81EGFP
Conditions: human, HepG2-A16-CD81EGFP cells; read-out: INHIBITION
Outline: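 Uninfected HepG2-A16-CD81EGFP cells, 3 × 10^3 per well, 1536-well, plated on prespotted compound at 10 μM final, parasite-free screening media added to match infected plates; puromycin 10 μM positive, DMSO 0.5% negative; run in parallel with 48 h PbLuc assay at 37 °C, 5% CO2; viability by CellTiter-Glo luminescence, normalized to controls.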

| Structure (SMILES) | cytotoxicity at 10 µM |
| --- | --- |
| CCOc1cc(Cl)ccc1CNC(=O)N(C)CC(C)(C)O | -0.538% |
| CS(=O)(=O)NCc1cc2n(n1)CCCN(Cc1nc3ccccc3[nH]1)C2 | -4.55% |
| Cc1noc(C)c1CN(C)Cc1nc(N)c2ccccc2n1 | 8.85% |
| CCc1cc(N2CCC(NCCc3nc(C)c(C)s3)CC2)nc(C)n1 | 0.902% |
| CCn1nc(C)cc1C(=O)N1CCOc2ccc(OC)cc21 | 14.3% |
| O=C(c1cn(-c2cc(N3CCSCC3)ncn2)cn1)N1CCSCC1 | -17.3% |
| Cn1ncc2c1CN(Cc1ccc(F)cc1)CC2COCC1CC1 (stereo unspecified) | 9.55% |
| Cn1ccc(CN2CCOCC23CCNCC3)n1 | 6.77% |
| O=c1[nH]c(CN(Cc2ccco2)C2CCCC2)nc2ccccc12 | 11.6% |
| CC(C)(C)c1cnc(CNCC2CCCN2c2cccnn2)o1 (stereo unspecified) | -2.2% |
| O=C(O)C1c2nc[nH]c2CCN1Cc1cc(-c2ccccc2)no1 (stereo unspecified) | -11.4% |
| O=C(Nc1ccccc1OCCc1ccccn1)N1CCOCC1 | 3.18% |
| CC(C)CNC(=O)CC1OCCc2ccsc21 (stereo unspecified) | -3.49% |
| CCOC(=O)C1(Cc2cccc(OC)c2)CCN(Cc2ncc[nH]2)CC1 | -7.82% |
| COc1ccc(CN2CCC3(CC(Nc4ccncn4)C3)C2)c(OC)c1 (stereo unspecified) | 2.43% |
| Cc1cnc(C(=O)N2C[C@@H]3CC[C@H]2CN(S(=O)(=O)N(C)C)C3)cn1 | -6.77% |
| O=C(NC1CC(=O)N(C2Cc3ccccc3C2)C1)c1ccoc1 (stereo unspecified) | -2.4% |
| C[C@@H](CO)NC(=O)c1ccc2nc(NS(C)(=O)=O)sc2c1 | 6.84% |
| Cc1cc(C)n(C2CCN(S(=O)(=O)N3CCOCC3)CC2)n1 | 3.88% |
| Cc1cnn(C2CN(CC(O)c3ccc4c(c3)OCCO4)C2)c1 (stereo unspecified) | 21.9% |
| CCc1cc(O)nc(C2CCCN2C(=O)c2cc(C)no2)n1 (stereo unspecified) | 2.69% |
| Cc1noc(C)c1CN1CCCC1c1c(C)nn(C)c1Cl (stereo unspecified) | -2% |
| CN(Cc1n[nH]c2c1CCC2)C(=O)c1cc(-c2cccn2C)n[nH]1 | 5.12% |

| Structure (SMILES) | cytotoxicity at 10 µM |
| --- | --- |
| c1cnnc(N2CCCC2CNCc2ccsc2)c1 (stereo unspecified) | -8.9% |
| CC(C)[C@]1(O)CN(C(=O)CNC(N)=O)C[C@H]1C | 5.69% |
| N#CCCNC(=O)CSc1ccc(F)cc1F | 3.94% |
| COC(=O)c1ccc(N2CCN(C(=O)C3CC3)C(C)C2)cc1 (stereo unspecified) | -1.07% |
| Cc1ccc(CN2CCc3c(nnn3C)C2COCc2ccccc2)s1 (stereo unspecified) | -110% |
| Cc1cc(C(F)(F)F)nn1C(C)C(=O)NN1CCOCC1 (stereo unspecified) | -1.67% |
| COc1cnc(N2CCC(Oc3ccccc3OC)(C(=O)O)CC2)nc1 | -13.5% |
| Cc1ccc(C2(O)CCN(Cc3nnc(-c4cccnc4)o3)CC2)nc1 | -7.77% |
| CCCc1nc(N(C)Cc2cnc(NC)nc2)c2cnn(C)c2n1 | 3.42% |
| CN1N=C(C(=O)NCCc2ccc(OC3CCCC3)cc2)CCC1=O | -1.52% |
| CCC(CC)NC(=O)c1cncc(Br)c1 | -0.211% |
| O=C(O)c1ccc(=O)n(CC(c2ccc(F)cc2)N2CCCCCC2)c1 (stereo unspecified) | 1.31% |
| CCc1nc(CN2CCCCC2C(N)=O)cs1 (stereo unspecified) | -7.96% |
| CN(C)C[C@H]1OC[C@@H]2CCN(C(=O)c3ccco3)C[C@@H]21 | 4.84% |
| Cc1csc2c(N3CCNC(C(=O)Nc4ccc(F)cc4)C3)ncnc12 (stereo unspecified) | 12.7% |
| CCCn1cc(-c2cc(-c3ccoc3)c(C#N)c(N)n2)c(C)n1 | 5.48% |
| Cc1ccc(NC2CCN(C(=O)c3cccc(F)c3F)CC2)nn1 | -4.4% |
| O=C1CCCCCN1CCc1nc(-c2cccnn2)no1 | -1.75% |
| Cc1cc(N2CCC(c3n[nH]c4nccnc34)C2)ncn1 (stereo unspecified) | -22.7% |
| COc1ccnc(N2CCN(C(=O)c3ccc(Cl)o3)CC2)n1 | -19.2% |
| CC(NC(=O)N1CCN(c2ncccn2)CC1)c1ccc(C#N)cc1 (stereo unspecified) | -2.81% |
| O=C(CC1OCCc2ccccc21)NCCn1cccc1 (stereo unspecified) | 1.71% |
| COc1cccc(CC(=O)N2CC[C@@H]3[C@H](CC2)N(C)CCS3(=O)=O)c1 | 3.68% |

| Structure (SMILES) | cytotoxicity at 10 µM |
| --- | --- |
| COC(=O)CCC(=O)Nc1ccc(Br)c(C)n1 | 7.07% |
| CC(C)Oc1ccccc1C(=O)NC1CC(=O)N(CC(F)(F)F)C1 (stereo unspecified) | 4.37% |
| CCn1c(C)nnc1CN(C)C1CCN(CCOc2ccccc2)C1 (stereo unspecified) | 0.796% |
| CCCc1ccc(CN2C[C@H]3C(=O)N(CC4CC4)C[C@@]3(C(=O)O)C2)o1 | -3.86% |
| CC(C)NC(=O)[C@H]1C[C@@H]2[C@@H](C1)OCCN2CC1CC1 | -6.13% |
| CN1CCN(C(=O)N2CCC3(CCCN(C4CCOCC4)C3=O)C2)CC1 (stereo unspecified) | -129% |
| Cc1ccc(S(=O)(=O)NC2CCC(=O)NC2)cc1Br (stereo unspecified) | -2.38% |
| CN(C)C(=O)[C@@H]1CCO[C@@H]2CCN(c3ncccn3)C[C@H]21 | 6.65% |
| OCc1cc2ccccc2nc1NC1CC=CC1 | -56% |
| Cn1cnc(S(=O)(=O)N2CCCC2)c1Cl | 15.1% |
| COCc1nnc(NC(=O)CN2C(=O)c3ccccc3NC2C(C)C)s1 (stereo unspecified) | -4.19% |
| Cc1ccccc1CCC1CCCN(Cc2c(C)[nH]c(=O)[nH]c2=O)C1 (stereo unspecified) | 5% |
| CCCc1cc(CN(C)C2CCSCC2)n[nH]1 | -20.6% |
| Cc1cc(NCCNS(C)(=O)=O)nc2cc3c(cc12)CCC3 | 2.9% |
| CC(C)CN1CCN(C(=O)c2ccncc2F)Cc2cccnc21 | 1.71% |
| Cc1cccc2nc(CN3CCCC(C)C3)cc(=O)n12 (stereo unspecified) | 2.46% |
| OCCN1CCC(c2csc(Nc3cnccn3)n2)CC1 | -4.26% |
| CS(=O)(=O)NC1CCN(C(=O)c2coc(CN3CCOCC3)c2)CC1 | 3.54% |
| Cc1nc(COC[C@]23COC[C@H]2CN(Cc2ccoc2)C3)cs1 | -19.2% |
| Cn1nc(CN2CCCC2)c2c1CN(c1cnccn1)CC2 | -95.3% |
| Cc1cc(C)c(S(N)(=O)=O)cc1C(=O)NCC1Cc2ccccc2O1 (stereo unspecified) | -4.53% |
| O=C(c1ccco1)N1C[C@H]2CCCN(CC3CCOCC3)[C@H]2C1 | -0.285% |
| O=C(c1ccc(F)c(F)c1)N1C[C@H]2CNC[C@H]2C1 | 5.82% |

| Structure (SMILES) | cytotoxicity at 10 µM |
| --- | --- |
| Cc1ccsc1CN(CCN(C)C)C(=O)C1=NNC(=O)CC1 | -13.4% |
| FC(F)(F)c1ccnc(N2CCCN(C3CCOCC3)CC2)c1 | -7.49% |
| Cc1nn(CC(=O)N2CCCCC2Cn2cccn2)c(C)c1Cl (stereo unspecified) | 2.35% |
| CN1Cc2ccccc2CC2(CCN(c3ncccn3)CC2)C1=O | -7.42% |
| O=C(NCc1ccccc1Cn1cncn1)C1CCC1 | -4.43% |
| C1CCC(c2nc3c(c(N4CC(N5CCOCC5)C4)n2)CCNCC3)C1 | -10.2% |
| O=S(=O)(Cc1ccccc1)NC[C@H]1Cn2ccnc2CO1 | 6.88% |
| Cc1cnn(CC2CN(CC(=O)Nc3ccnn3C(C)C)CCO2)c1 (stereo unspecified) | -8.06% |
| Cc1cc(C2CCC2)nc(N(C)CCc2ccccn2)n1 | -3.09% |
| Cc1cc2ccccc2n1CCC(=O)N1CCC2(CC1)CNC(=O)C2 | 0.105% |
| O=C(C1CCCC1)N1CC2(CCN(C3COC3)CC2)Cc2ccccc21 | 7.91% |
| COCc1nc(C(=O)N2CCCC2c2noc(C)n2)cs1 (stereo unspecified) | -12% |
| O=C1CCCCN1CCc1nc(-c2cccnn2)no1 | -5.67% |
| Cc1nccn1CC1CCCN1CCCc1nc(-c2cccs2)no1 (stereo unspecified) | -1.84% |
| CNC(=O)CN1CCO[C@H]2CN(CC3CC3)C[C@H]21 | 6.25% |
| CC(=O)Nc1ccn(Cc2ccccc2)n1 | 2.04% |
| COc1ccc(C)c2c1N(C(=O)c1cnc3onc(C)c3c1)CCC2 | -1.67% |
| CCN1CCc2c(sc3c2C(=O)NC(C=Cc2ccco2)N3)C1 (stereo unspecified) | -1.07% |
| c1ccc(-n2ncc(CN3CCCC(Cn4cncn4)C3)n2)cc1 (stereo unspecified) | -6.04% |
| O=C(N1CCOCC1)N1CCc2ncnc(NC3CC3)c2CC1 | -20.9% |
| CCCn1ccnc1SCC(=O)NC(Cc1ccccc1)C(C)=O (stereo unspecified) | -9.58% |
| Cc1ccc(CC2CCCN2CC(=O)NCc2cccnc2)cc1 (stereo unspecified) | -3.83% |
| COc1cc(CNC(=O)c2cc(Cl)ccc2F)ccn1 | -2.69% |

| Structure (SMILES) | cytotoxicity at 10 µM |
| --- | --- |
| CN(Cc1cccs1)C1CCC[C@@H]2CN(C(N)=O)C[C@H]12 (stereo partly specified) | 18.6% |
| Cc1ncc(CNCC2CCC(C(N)=O)CC2)n1-c1ccccc1 (stereo unspecified) | -12.9% |
| COCCN1C(=O)CO[C@H]2CN(Cc3ccccc3Cl)C[C@@H]21 | -6.55% |
| COc1ccccc1C(O)CNC(=O)Nc1ncccc1C (stereo unspecified) | -8.65% |
| Cc1cccc(N2CC3(CCN(C(=O)NC(C)C)C3)CC2=O)c1 (stereo unspecified) | -3.7% |
| CC(C)NC1CCN(CCc2ccc3c(c2)CCO3)CC1 | -21.8% |
| COc1ccc(CC(=O)NCCn2nc3ccccn3c2=O)cc1 | -8.61% |
| CCCn1ncc(C(=O)NC2CCN(C3CCOCC3)CC2)c1C | 5.66% |
| O=C([C@@H]1CCO[C@@H]2CCN(CC3CCOCC3)C[C@H]21)N1CCCO1 | 7.37% |
| O=C([C@H]1CCS(=O)(=O)[C@@H]2CN(Cc3ccc(F)cc3)C[C@H]12)N1CCCC1 | 2.96% |
| Cc1cc(C(=O)NS(C)(=O)=O)c(C)n1-c1ccccc1 | -8.81% |
| OCCn1nccc1C1CCN(CCOc2cccc(F)c2)CC1 | -10.8% |
| CC1CN(C(=O)Nc2cccc(CN3CCOC3=O)c2)CCO1 (stereo unspecified) | -7% |
| Cc1cc(S(C)(=O)=O)c(C)c(S(=O)(=O)NCC2CCCO2)c1 (stereo unspecified) | -8.02% |
| NC(=O)Cc1ccc(OCc2noc(C(=O)N3CCCC3)n2)cc1 | -13.6% |
| COc1ccc(NC(=O)c2ccc(CN3CC[C@H](O)C3)cc2)c(OC)n1 | 6.21% |
| CCCNC(=O)Nc1cc2c(cc1SC)OCCO2 | -19% |
| CN(C)C(=O)N1CCC2(CC1)C(c1cnn(C)c1)CC(=O)N2C (stereo unspecified) | -78.2% |
| O=C(c1ccn(-c2cccc(Cl)c2)n1)N1CCN(C2CC2)CC1 | -7.03% |
